Experimental data as given in ChEMBL document CHEMBL4118110, “The identification of inhibitory compounds of Rickettsia prowazekii methionine aminopeptidase for antibacterial applications” (Bioorg Med Chem Lett, 2018).

Assay: Inhibition of Rickettsia prowazekii N-terminal His6-tagged methionine aminopeptidase 1 expressed in Escherichia coli DLB3 Rosetta cells at 10 uM using Met-AMC as substrate preincubated for 1 hr followed by 30 mins incubation after substrate addition measured after 90 mins in presence of MnCl2 by fluorescence assay relative to control
Procedure, shortened: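 Recombinant R. prowazekii MetAP with Mn(II) as the metal cofactor. Met-AMC substrate; release of free AMC is followed by fluorescence (excitation 360 nm, emission 460 nm). Activity is the slope of fluorescence versus time, compared with an uninhibited control.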

Row | Structure (SMILES) | inhibition [%]
1 | CCc1nnc(SCC(=O)c2ccc(Cl)cc2)[nH]1 | 9 to 23
2 | Nc1nnc(SCC(=O)Nc2ccc(Cl)cc2)[nH]1 | 19 to 38
3 | c1ccc(CSc2n[nH]c(-c3ccco3)n2)cc1 | 13 to 16
4 | O=C(O)c1cnccn1 | 42 to 45
5 | Nc1cccc2c(-c3cccnc3)n[nH]c12 | 16 to 21
6 | O=C(O)c1cc(C2CC2)on1 | 28 to 30
7 | COc1ccc(C(=O)CSc2n[nH]c(N)n2)cc1 | 32 to 58
8 | Oc1ccc2nc(-c3ccccn3)oc2c1 | 1 to 43
9 | Nc1ccccc1-c1nnc2n1CCCCC2 | 5 to 46
10 | O=C(O)c1ccc(-c2cc(Cl)ccc2Cl)o1 | 1 to 57
11 | Nc1nnc(SCCCOc2ccc(Cl)cc2)[nH]1 | 22 to 32
12 | C=CCn1cnc2sc(C(=O)O)c(C)c2c1=O | 8 to 20
13 | CCn1cnc2sc(C(=O)O)c(C)c2c1=O | 7 to 47
14 | N#Cc1ccccc1CSc1nnc(N)[nH]1 | 27 to 28
15 | Cc1ccc(-n2nnc(C(=O)O)c2C2CC2)cc1 | 1 to 44
16 | O=C(O)c1ccc(-c2ccccc2Cl)s1 | 1 to 48
17 | Cc1cc(OC(C)C(=O)NN)cc(C)c1Cl (configuration not stated) | 31 to 69
18 | O=C(O)c1cnc2ccccc2c1O | 13 to 55
19 | C#CCSc1nc2sc(C(=O)O)c(C)c2c(=O)[nH]1 | 9 to 58
20 | O=C(O)c1c(-c2ccccc2)c(-c2ccccc2)n[nH]c1=O | 33 to 71
21 | Nc1n[nH]c(SCc2ccccc2Cl)n1 | 24 to 34
22 | COc1ccc(-c2nnc3c(N)cccn23)cc1 | 13 to 23
23 | CCOC(=O)CSc1n[nH]c(-c2ccco2)n1 | 1 to 51
24 | O=C(O)c1ccc(CSc2ccccc2)o1 | 5 to 34

Row | Structure (SMILES) | inhibition [%]
25 | O=C(O)c1cscn1 | 35 to 41
26 | N#CC1=C(c2ccccc2)CSC(c2ccccn2)=NC1=N | 2 to 20
27 | CC(C)CCNC(=O)c1ccc2[nH]c(=O)c(=O)[nH]c2c1 | 49 to 54
28 | O=C(O)c1csc(Cc2ccccc2)n1 | 1 to 67
29 | COC(=O)CSc1nnc(-c2ccco2)[nH]1 | 13 to 27
30 | Cc1c(C(=O)O)sc2[nH]c(=S)[nH]c(=O)c12 | 45 to 46
31 | Cc1cc(C(=O)O)n[nH]1 | 34 to 42
32 | CC(C)(C)C1CCc2n[nH]c(C(=O)O)c2C1 (configuration not stated) | 1 to 41
33 | Cc1ccc(CSc2nnc(N)[nH]2)cc1 | 36
34 | Cc1cccn2c(=O)c3cc(C(=O)O)sc3nc12 | 31 to 36
35 | Cc1nc2ccccc2n1Cc1ccc(C(=O)O)o1 | 10 to 21
36 | NCc1nnc(-c2ccccc2)o1 | 12 to 13
37 | Cc1cc(C)n(-c2ccc(Cl)c(C(=O)O)n2)n1 | 15 to 77
38 | CCc1ccc(OCCCSc2nnc(N)[nH]2)cc1 | 25 to 31
39 | COc1ccc(Cl)cc1-c1nnc(S)[nH]1 | 20 to 65
40 | O=c1[nH]c2cc(Cl)ccc2n(Cc2ccccc2)c1=O | 1 to 62
41 | Nc1n[nH]c(SCc2c(Cl)cccc2Cl)n1 | 5 to 17
42 | NC(=O)c1ccccc1N | 1 to 33
43 | O=C1CCCN1c1ccc(S(=O)(=O)Nc2cccc3cccnc23)cc1 | 5 to 22
44 | O=C(O)c1cccnc1-c1ncccc1C(=O)O | 13 to 49
45 | Cc1cc(C)cc(OCCSc2nnc(N)[nH]2)c1 | 38 to 39
46 | Cc1ccc(Sc2ccc(C(=O)O)o2)cc1 | 27 to 62
47 | CCc1nnc(SCC(=O)c2ccc(C)cc2)[nH]1 | 11 to 14
48 | CCCCCn1cnc2sc(C(=O)O)c(C)c2c1=O | 34 to 57

Row | Structure (SMILES) | inhibition [%]
49 | CCc1ccc(C(=O)CSc2nnc(CC)[nH]2)cc1 | 9 to 47
50 | Nc1[nH]n(-c2ccccc2)c(=O)c1C1=NCCCCC1 | 2 to 35
51 | Cc1n[nH]c(SCc2ccc([N+](=O)[O-])cc2)n1 | 1 to 38
52 | Nc1nnc(SCC(=O)OCCCc2ccccc2)[nH]1 | 44 to 62
53 | CN(C)c1cccc(-c2ccc(C(=O)NN)cc2)c1 | 29 to 56
54 | CCOC(=O)C(C)Sc1nnc(N)[nH]1 (configuration not stated) | 36 to 55
55 | Cc1nnc(C(N)c2ccccc2)o1 (configuration not stated) | 5 to 8
56 | CCn1nc(C(=O)O)c2ccccc2c1=O | 19 to 26
57 | Cc1cccc(OCc2ccc(C(=O)O)o2)c1 | 1 to 33
58 | Nc1ccc(C(=O)c2ccccc2)cc1N | 10 to 39
59 | CC(C)c1ccc(C(=O)CSc2nc[nH]n2)cc1 | 1 to 32
60 | O=C(O)c1cc(Br)c(Br)s1 | 30 to 64
61 | O=C(O)c1ccc(CS(=O)(=O)c2ccccc2)o1 | 16 to 27
62 | CC(Sc1nnc(N)[nH]1)C(=O)OCc1ccccc1 (configuration not stated) | 37 to 54
63 | CCOC(=O)CSc1nnc(N)[nH]1 | 18 to 34
64 | NNC(=O)COc1cccc(Br)c1 | 1 to 45
65 | C1CCc2nnc(-c3nnc4n3CCCCC4)n2CC1 | 1 to 60
66 | Cc1ccc(OCCCCSc2nnc(N)[nH]2)cc1 | 45 to 65
67 | CCc1nnc(SCC(=O)OC)[nH]1 | 6 to 25
68 | Cc1ccc(-n2nnc(C(=O)O)c2C)cc1C | 41
69 | NCc1nc(-c2ccc(F)cc2)no1 | 62 to 70
70 | O=C(O)c1ccc(COc2ccc3ccc(=O)oc3c2)o1 | 14 to 21
71 | CC(C)Oc1ccc(CCSc2nnc(N)[nH]2)cc1 | 47 to 53
72 | COC(=O)CSc1n[nH]c(-c2ccncc2)n1 | 1 to 39

Row | Structure (SMILES) | inhibition [%]
73 | O=C(O)c1cc(-c2ccccn2)nc2ccc(F)cc12 | 29 to 61
74 | COc1ccccc1OCc1ccc(C(=O)O)o1 | 6 to 17
75 | CCc1n[nH]c(SCC(=O)NCCc2ccccc2)n1 | 1 to 15
76 | O=C(NCc1ccco1)c1ccc2nc(O)c(O)nc2c1 | 35 to 39
77 | CCCN1CC(=O)C(c2nc3ccccc3[nH]2)=C1N | 1 to 31
78 | CCCOC(=O)CSc1nnc(N)[nH]1 | 15 to 36
79 | Cc1ccc(C(=O)NN)cc1 | 1 to 34
80 | O=c1c2ccc(-c3ccccn3)nc2[nH]n1-c1ccccc1 | 1 to 55
81 | Nc1nnc(SCC(=O)OCc2ccccc2)[nH]1 | 20 to 34
82 | COc1ccc(C(=O)CSc2nnc(C)[nH]2)cc1C | 16 to 56
83 | Nc1n[nH]c(SCc2ccc(Br)cc2)n1 | 28 to 36
84 | O=C(CSc1nnc[nH]1)c1cccc2ccccc12 | 1 to 39
85 | Cc1ccc(-c2cc(C(=O)O)nn2C)cc1 | 42 to 45
86 | CC(N)c1nnc(-c2ccccc2)o1 (configuration not stated) | 1 to 32
87 | Sc1nnc(-c2ccc(Br)cc2)[nH]1 | 33 to 61
88 | C1=C(c2ccccc2)Nc2ncnn2C1c1ccco1 (configuration not stated) | 23 to 32
89 | S=c1nc(-c2ccccn2)cc[nH]1 | 32 to 75
90 | CC(C)(Oc1ccc(Cl)cc1)C(=O)NN | 42 to 46
91 | Nc1cccc(-c2cnc(-c3ccccn3)s2)c1 | 30 to 36
92 | O=C(O)c1ccc(C2=NCc3ccccc3N2)o1 | 7 to 63
93 | Nc1nnc(SCc2ccc(F)cc2)[nH]1 | 1 to 18
94 | Cc1nc2sc(C(=O)O)c(C)c2c(=O)[nH]1 | 11 to 18
95 | CC(C)OC(=O)c1ccc(CSc2nnc(N)[nH]2)cc1 | 59 to 66
96 | NNC(=O)c1ccc(-c2ccc(Cl)cc2)o1 | 10 to 41

Row | Structure (SMILES) | inhibition [%]
97 | CC(=O)c1c(C(=O)O)nn(-c2ccc(Cl)cc2)c1C | 17 to 20
98 | O=C(O)c1cnc2c(ccc3ccccc32)c1O | 22 to 43
99 | Cc1c(Cl)cccc1NC(=O)CSc1nnc[nH]1 | 22 to 62
100 | COCCCn1cnc2sc(C(=O)O)c(C)c2c1=O | 7 to 22
101 | CCc1n[nH]c(SCc2ccc([N+](=O)[O-])cc2)n1 | 1 to 27
102 | Cc1ccccc1NC(=O)CSc1nnc[nH]1 | 26 to 64
103 | COc1ccc(OCc2ccc(C(=O)O)o2)cc1 | 1 to 37
104 | O=C(O)c1nn(-c2ccccc2)c(=O)c2ccccc12 | 21 to 44
105 | Cc1nnc(SCC(=O)c2ccc(C)c(C)c2)[nH]1 | 10 to 24
106 | Cc1n[nH]c(SCC(=O)NCCc2ccccc2)n1 | 1 to 18
107 | Cc1c(C(=O)O)sc2nc(C)n(C)c(=O)c12 | 22 to 34
108 | c1ccc(-c2nc3ccccc3[nH]2)nc1 | 1 to 35
109 | COc1ccc(C(=O)CSc2nnc[nH]2)cc1C | 1 to 48
110 | Cc1ccc(OCCCSc2n[nH]c(N)n2)cc1 | 42 to 51
111 | Nc1n[nH]c(SCC(=O)c2cc3ccccc3o2)n1 | 21 to 28
112 | O=C(CSc1nnc[nH]1)Nc1ccccc1 | 2 to 60
113 | Nc1n[nH]c(SCCOc2ccccc2)n1 | 28 to 29
114 | Oc1ccccc1-c1nncn1-c1ccccc1 | 14 to 46
115 | CSc1cc(C(=O)O)nc(-c2ccccn2)c1 | 36 to 68
116 | Nc1nnc(SCC(=O)c2ccc(O)cc2O)[nH]1 | 2 to 19
117 | CN(C)Cc1cc(C(=O)O)no1 | 2 to 60
118 | N#Cc1cccc(NCc2ccc(O)c3ncccc23)c1 | 1 to 5
119 | Nc1nnc(SCc2ccc([N+](=O)[O-])cc2)[nH]1 | 42 to 45
120 | c1ccc(-c2nn[nH]n2)nc1 | 44 to 56

Row | Structure (SMILES) | inhibition [%]
121 | Cc1c(C(=O)O)sc2ncn(C3CCCC3)c(=O)c12 | 20 to 26
122 | CCOC(=O)c1cccc(CSc2nnc(N)[nH]2)c1 | 47 to 59
123 | CCc1nnc(SCC(=O)c2ccc(C)cc2C)[nH]1 | 14 to 45
124 | Cc1nnc(CN)o1 | 13 to 32
125 | COc1cccc(C(=O)Nc2ccsc2C(=O)O)c1 | 1 to 32
126 | O=C(O)C(Sc1nnc[nH]1)c1ccccc1 (configuration not stated) | 3 to 41
127 | CCc1nnc(SCC(=O)c2ccc(F)cc2)[nH]1 | 2 to 13
128 | Cc1cccc2nc(C(=O)O)cn12 | 38 to 58
129 | O=C(NCCCCl)C(=O)NCCCCl | 8 to 43
130 | NNC(=O)C(=O)Nc1ccccc1C(=O)O | 11 to 63
131 | CCc1n[nH]c(SCC(=O)c2cc(C)ccc2C)n1 | 11 to 43
132 | Oc1ccc(Br)cc1-c1nnco1 | 1 to 14
133 | Cc1cc(C)c(C(=O)O)c(O)n1 | 44 to 52
134 | O=C(CSc1nnc(-c2ccco2)[nH]1)N1CCCCC1 | 1 to 48
135 | Cc1ccc2nc(-c3ccccn3)cc(C(=O)O)c2c1 | 28
136 | Cc1cc(C)nc(SCc2ccc(C(=O)O)o2)n1 | 9 to 11
137 | Cc1ccccc1-c1nnc(C(C)N)o1 (configuration not stated) | 2 to 39
138 | CCc1nnc(SCC(=O)c2ccccc2)[nH]1 | 1 to 40
139 | Oc1ccc(-c2ccc(F)cc2)nn1 | 44 to 66
140 | NC(=O)c1nc(-c2ccccc2)oc1Cl | 4 to 59
141 | CC(C)CC(N)c1nnc2ccccn12 (configuration not stated) | 22 to 61
142 | COc1ccc(C=O)cc1OCc1ccc(C(=O)O)o1 | 36 to 65
